How the values were obtained:
[1] = Mutagenecity against Salmonella typhimurium TA97a assessed as number of colonies at 200 ug/plate in presence of Sprague-Dawley rat S9 with metabolic activation measured after 48 hrs by Ames test (reference value: 55 +/- 7.1); format: toxicity, subcellular; details: salmonella enterica subsp. enterica serovar typhimurium, s9, 48 h
[2] = Genotoxicity in Salmonella typhimurium TA1535 harboring pSK1002 assessed as survival at 0.125 mg/ml in absence of Sprague-Dawley rat liver S9 fraction metabolic activation by SOS/umu assay relative to control; format: toxicity; details: salmonella enterica subsp. enterica serovar typhimurium, read-out: Survival
Outline: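 Survival of S. typhimurium TA1535/pSK1002 exposed to a range of compound concentrations with or without S9 mix in 96-well format. Survival percentage measured as the cytotoxicity arm of the SOS/umu test. Concentrations with survival ≥80% are counted as non-cytotoxic.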

[3] = (§1) Toxicity in BALB/c mouse infected with Trypanosoma cruzi MHOM/Pe/2011/Arequipa;DTU 5 bloodstream trypomastigote assessed as change in serum lactate dehydrogenase level in chronic phase at 20 mg/kg/day, po administered for 5 consecutive days starting from day 70 post infection measured on day 100 post infection relative to control; format: organism-based; details: in vivo
[4] = Mutagenecity against Salmonella typhimurium TA 100 assessed as number of colonies at 66.7 ug/plate in absence of Sprague-Dawley rat S9 with metabolic activation measured after 48 hrs by Ames test (reference value: 35.7 +/- 0.6); format: toxicity; details: salmonella enterica subsp. enterica serovar typhimurium, s9, 48 h
[5] = Mutagenecity against Salmonella typhimurium TA98 assessed as number of colonies at 66.7 ug/plate in presence of Sprague-Dawley rat S9 measured after 48 hrs by Ames test (reference value: 4 +/- 2); format: toxicity, subcellular; details: salmonella enterica subsp. enterica serovar typhimurium, s9, 48 h
[6] = as §1, with “uric acid” for “lactate dehydrogenase”; format: organism-based; details: in vivo
[7] = Genotoxicity in Salmonella typhimurium TA1535 harboring pSK1002 assessed as umu gene induction at 1 mg/ml in presence of Sprague-Dawley rat liver S9 fraction metabolic activation by SOS/umu assay relative to control; format: toxicity, subcellular; details: salmonella enterica subsp. enterica serovar typhimurium, read-out: FC
Outline: (§2)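 umu induction in S. typhimurium TA1535/pSK1002, with or without S9 mix, in 96-well format. β-galactosidase read colorimetrically with ONPG substrate. Output given as relative units and induction factor (IF). The run is valid if positive controls reach IF ≥2. A compound counts as genotoxic at IF ≥2 at a concentration giving ≥80% bacterial survival.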

[8] = (§3) Toxicity in BALB/c mouse infected with Trypanosoma cruzi MHOM/Pe/2011/Arequipa;DTU 5 bloodstream trypomastigote assessed as decrease in serum alkaline phosphatase level in acute phase at 20 mg/kg/day, po administered for 5 consecutive days starting from day 8 post infection and measured on day 100 post infection by biochemical analysis relative to control; format: organism-based; set-up: scale not given: the % may be the effect or the level left; details: in vivo
Outline: (§4)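 Female BALB/c mice (10–12 weeks, 14–20 g; groups of three) were infected i.p. with 5 × 10^5 Arequipa bloodstream trypomastigotes. Dosing was oral at 20 mg/kg/day for 5 days, from day 8 pi (acute) or day 70 pi (chronic), as a 2 mg/ml suspension in 5% DMSO/0.5% HPMC; controls received vehicle. Cyclophosphamide 200 mg/kg i.p. was given at day 80 pi. Serum was collected 2 days post-treatment and at necropsy by cardiac puncture and compared with infected untreated controls.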

[9] = Genotoxicity in Salmonella typhimurium TA1535 harboring pSK1002 assessed as umu gene induction at 0.001 mg/ml in absence of Sprague-Dawley rat liver S9 fraction metabolic activation by SOS/umu assay relative to control; format: toxicity; details: salmonella enterica subsp. enterica serovar typhimurium, read-out: FC; outline: as §2
[10] = Mutagenecity against Salmonella typhimurium TA97a assessed as number of colonies at 200 ug/plate in absence of Sprague-Dawley rat S9 […] measured after 48 hrs by Ames test ( Rvb = 37 +/- 6.5); format: toxicity; details: salmonella enterica subsp. enterica serovar typhimurium, s9, 48 h
[11] = Mutagenecity against Salmonella typhimurium TA1535 assessed as number of colonies at 200 ug/plate in absence of Sprague-Dawley rat S9 measured after 48 hrs by Ames test (reference value: 13.3 +/- 2.5); format: toxicity; details: salmonella enterica subsp. enterica serovar typhimurium, s9, 48 h
[12] = Mutagenecity against Salmonella typhimurium TA1535 assessed as number of colonies at 66.7 ug/plate in absence of Sprague-Dawley rat S9 measured after 48 hrs by Ames test (reference value: 13.3 +/- 2.5); format: toxicity; details: salmonella enterica subsp. enterica serovar typhimurium, s9, 48 h
[13] = (§5) Toxicity in BALB/c mouse infected with Trypanosoma cruzi MHOM/Pe/2011/Arequipa;DTU 5 bloodstream trypomastigote assessed as change in serum alkaline phosphatase level in chronic phase at 20 mg/kg/day, po administered for 5 consecutive days starting from day 70 post infection and measured at day 76 post infection relative to control; format: organism-based; details: in vivo; outline: as §4
[14] = Mutagenecity against Salmonella typhimurium TA 102 assessed as number of colonies at 66.7 ug/plate in absence of Sprague-Dawley rat S9 with metabolic activation measured after 48 hrs by Ames test (reference value: 78.7 +/- 7.8); format: toxicity; details: salmonella enterica subsp. enterica serovar typhimurium, s9, 48 h
[15] = as §1, with “alkaline phosphatase” for “lactate dehydrogenase”; format: organism-based; details: in vivo
[16] = Mutagenecity against Salmonella typhimurium TA 100 assessed as number of colonies at 7.4 ug/plate in absence of Sprague-Dawley rat S9 with metabolic activation measured after 48 hrs by Ames test (reference value: 35.7 +/- 0.6); format: toxicity; details: salmonella enterica subsp. enterica serovar typhimurium, s9, 48 h
[17] = Genotoxicity in Salmonella typhimurium TA1535 harboring pSK1002 assessed as umu gene induction at 0.002 mg/ml in absence of Sprague-Dawley rat liver S9 fraction metabolic activation by SOS/umu assay relative to control; format: toxicity; details: salmonella enterica subsp. enterica serovar typhimurium, read-out: FC; outline: as §2
[18] = Mutagenecity against Salmonella typhimurium TA1535 assessed as number of colonies at 7.4 ug/plate in absence of Sprague-Dawley rat S9 measured after 48 hrs by Ames test (reference value: 13.3 +/- 2.5); format: toxicity; details: salmonella enterica subsp. enterica serovar typhimurium, s9, 48 h
[19] = Mutagenecity against Salmonella typhimurium TA1535 assessed as number of colonies at 22.2 ug/plate in absence of Sprague-Dawley rat S9 measured after 48 hrs by Ames test (reference value: 13.3 +/- 2.5); format: toxicity; details: salmonella enterica subsp. enterica serovar typhimurium, s9, 48 h
[20] = Genotoxicity in Salmonella typhimurium TA1535 harboring pSK1002 assessed as umu gene induction at 0.125 mg/ml in presence of Sprague-Dawley rat liver S9 fraction metabolic activation by SOS/umu assay relative to control; format: toxicity, subcellular; details: salmonella enterica subsp. enterica serovar typhimurium, read-out: FC; outline: as §2
[21] = as §3, with “serum total bilirubin” for “serum alkaline phosphatase”, “measured at” for “measured on”, “day 14” for “day 100”; format: organism-based; set-up: scale not given: the % may be the effect or the level left; details: in vivo
[22] = as §3, with “as change” for “as decrease”, “measured at” for “measured on”, “day 14” for “day 100”; format: organism-based; details: in vivo
[23] = as §3, with “change” for “decrease”, “urea” for “alkaline phosphatase”; format: organism-based; details: in vivo
[24] = as §5, with “urea” for “alkaline phosphatase”; format: organism-based; details: in vivo
[25] = as §5, with “decrease” for “change”; format: organism-based; set-up: scale not given: the % may be the effect or the level left; details: in vivo
[26] = as §3, with “increase” for “decrease”, “total bilirubin” for “alkaline phosphatase”, “days” for “days starting from day 8 post infection”; format: organism-based; details: in vivo

For `O=C(CCN1CCN(c2ccc(Cl)cc2)CC1)c1ccc(O)cc1`, the Activity [1] was 41, the viability at 0.125 mg/ml [2] was 198% and the Activity [3] was > 10%. For the same molecule, the Activity [4] was 38, the Activity [5] was 6.3 and the Activity [6] was > 10%. For the same molecule, the fold induction at 1 mg/ml [7] was 0.38, the Activity [8] was “<= 10%” and the fold induction at 0.001 mg/ml [9] was 0.83. For the same molecule, the Activity [10] was 32.3, the Activity [11] was 4 and the Activity [12] was 3.7. The Activity [13] was > 10%, the Activity [14] was 73.3 and the Activity [15] was > 10%. For the same molecule, the Activity [16] was 32.3, the fold induction at 0.002 mg/ml [17] was 0.78 and the Activity [18] was 2.3. It also gave an Activity [19] of 4 and a fold induction at 0.125 mg/ml [20] of 0.84.
For `O=C(Cn1ccnc1[N+](=O)[O-])NCc1ccccc1` [BENZNIDAZOLE], the Activity [21] was “<= 10%”, the Activity [22] was > 10% and the Activity [13] was > 10%.
For `O=C(CCN1CCN(c2ccc(C(F)(F)F)cc2)CC1)c1ccc(O)cc1`, the viability at 0.125 mg/ml [2] was 122%, the Activity [23] was > 10% and the fold induction at 1 mg/ml [7] was 0.37. For the same molecule, the Activity [24] was > 10%, the Activity [8] was “<= 30%” and the Activity [25] was “<= 10%”. The fold induction at 0.001 mg/ml [9] was 0.91, the Activity [26] was > 40% and the fold induction at 0.002 mg/ml [17] was 0.74. For the same molecule, the fold induction at 0.125 mg/ml [20] was 0.63.

Reference: ChEMBL document CHEMBL4402517, “Rational modification of Mannich base-type derivatives as novel antichagasic compounds: Synthesis, in vitro and in vivo evaluation” (Bioorg Med Chem, 2019)
